b-catenin transl = alters nuclear translocation of beta-catenin in HeLa cells; immunofluorescence imaging; nuclear translocation activity, % at 5 µM; 0.3% of 190,000 active;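 active = nuclear translocation activity above 50% at 5 µM, with a well cell count of 50 or more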;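 also: per-cell ratio of nuclear to cytoplasmic median beta-catenin stain intensity; plate controls were DMSO negative control for no effect and GSK-3 inhibitor IX positive control for full effect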
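Read-out: Nuclear/cytoplasmic beta-catenin signal ratio, % activation | Assay system: Human HeLa cell line | Times: 24 h compound exposure at 37°C, 5% CO2 | Signal: Fluorescence imaging of beta-catenin antibody stain plus DAPI | Dosing: 5 µM primary, 0.02–20 µM confirmation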
L major viab = reduces viability of Leishmania major promastigotes. inhibition, % at 10 µM. 9% of 200,000 active. resazurin fluorescence viability; in the data active = inhibition above about 50%;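 also: promastigotes grown with compound for 44 hours at 28 °C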
Dynein transport = blocks dynein driven cargo transport along microtubules. z-score, hits read low. AID 1381. 3617.4 mouse cells, GR-EGFP nuclear translocation imaging; test concentration mostly 20 µM; stimulated with dexamethasone, 1 µM; hits give low values. 0.47% of 220,000 active;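 active = plate z-score of nuclear minus cytoplasmic receptor signal below a set negative limit, without overly bright fluorescence or cell loss, cut at about -3.5 in these data, passing the limit was not always enough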;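 also: z-score of nuclear minus cytoplasmic ring GR-EGFP intensity difference per well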
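Buffer or medium: tet-free, stripped-serum medium; Also added: dexamethasone, 1.0 µM final; Technique: high-content fluorescence imaging after fixation; Times: 48 h induction, 1 h compound, 30 min dex at 37 °C; Read-out: per-cell GR-EGFP intensity, nucleus versus surrounding cytoplasmic ring, well-averaged.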
MT stabilize HCS = stabilizes microtubules in HeLa cells; HeLa tubulin immunostaining HCS, 24 h; share of cells brighter than vehicle mean+2SD; 0.83% of 200,000 active; % tubulin-high responders, % at 10 µM;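 active = plate Z-score above 3 for both tubulin-high and condensed-nucleus cell shares, with cell loss under 80%, at 10 µM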;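 also: anti alpha tubulin signal scored within the nucleus-defined area of each cell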
HSV replic up = HSV replication enhancement. HSV replication augmentation in cells, fold increase. 0.005% of 220,000 active. maximum fold increase; in the data active = maximum fold increase above about 1.5; tested in PC3 cells
The depositor's hits bear a star; i = inactive; . = not tested or not shown. An excerpt weighted towards active compounds, which were near 8.9% of everything screened.

SMILES | b-catenin transl | L major viab | Dynein transport | MT stabilize HCS | HSV replic up
Cc1nc2ccccn2c1-c1csc(Nc2cccc(O)c2)n1 | 75* | 36 | -0.24 | 16 | i
Cc1ccc(NC(=S)NC2CC3CCCC(C2)N3Cc2ccco2)cc1 (stereo not given) | 1 | 90* | 0.08 | 8 | i
CCCOc1ccc(/C=N/NC(=O)C2CCCN2S(=O)(=O)c2ccc(Cl)cc2)cc1 (stereo not given) | 0 | 59* | -1.1 | 2 | i
Cn1c(=O)c2nnn(/N=C(\c3ccccc3)C3CC3)c2n(C)c1=O | -6 | 76* | 0.15 | 3 | i
Cc1ccc2nc(CSc3nnc(Nc4ccccc4F)s3)cc(=O)n2c1 | 0 | 1 | 0.046 | 2 | i
Cc1cc(N2CCN(Cc3nc(-c4ccc(F)cc4)oc3C)CC2)cc(C)n1 | -1 | 93* | -0.81 | 5 | i
O=C(CSCc1ccccc1)NCCCN1CCOCC1 | 0 | 18 | -0.29 | 3 | i
CCCOc1ccc(C(=O)CCN2CCCCC2)cc1 | 1 | 90* | -0.58 | 6 | i
O=C(CN1CCCC1)N/N=C/c1ccc(-c2cccc(Cl)c2)o1 | 0 | 100* | -0.0072 | 2 | i
CCNC(=S)N1CCc2cc(OC)c(OC)cc2C1COc1ccccc1OC (stereo not given) | -1 | 19 | 0.00016 | 3 | i
C=C(C)C1CC=C(C)/C(=N\NC(=O)CCC(=O)Nc2ccc(C)c(C)c2)C1 (stereo not given) | 0 | . | 1.8 | . | i
N#C/C(=C\c1cc([N+](=O)[O-])ccc1Cl)C(N)=O | -1 | -9 | 0.94 | 3 | i
Cc1c(CC(C)C)nc(N)c(C#N)c1-c1ccccc1 | -5 | -3 | 0.36 | 13 | i
CC1=C([N+](=O)[O-])C(c2ccccc2)C2=C(N1)c1ccccc1C2=O (stereo not given) | -2 | 20 | 0.73 | 9.9* | i
O=C(Nc1ccc(Cl)cc1)/C(=C/c1ccc([N+](=O)[O-])cc1)c1nc2ccccc2s1 | -3 | 100* | -0.6 | 36* | i
Cc1ccc(CNC(=O)CSc2ccc(-c3ccco3)nn2)cc1 | 0 | 63* | -0.39 | 3 | i
CCC(=O)N1CCN(c2ccc(Cl)cc2NC(=O)Cc2ccccc2)CC1 | 0 | 19 | 0.41 | 2 | i
CCCN1CCCc2ccccc21 | . | 24 | -0.068 | 1 | i
COc1ccc(C(=O)Nc2cc(OC)c(Cl)cc2OC)cc1 | 2 | 3 | 0.6 | 4 | i
Cc1ccc(-n2nc(C(=O)NCc3ccco3)c3c4ccccc4n(C)c3c2=O)cc1 | 0 | -4 | -0.63 | 4 | .
NS(=O)(=O)c1cccc(NC(=O)CN2CCN(Cc3ccc4c(c3)OCO4)CC2)c1 | -1 | 53* | -0.95 | 3 | i
O=C(CNc1cccc(C(F)(F)F)c1)N/N=C/c1cn(-c2ccccc2)nc1-c1ccccc1 | 1 | 23 | -0.37 | 2 | i
COc1ccc(C(C(=O)NCc2ccccc2)N(Cc2ccc3c(c2)OCO3)C(=O)c2cnccn2)cc1 (stereo not given) | -3 | 9 | -1.3 | 1 | i
COc1cccc(Sc2ccccc2/C=N/NC(N)=O)c1 | 45 | -1 | 0.57 | 15* | i
CCn1nc(C)c(CN2CCCC(C(=O)c3cccc(OC(C)C)c3)C2)c1C (stereo not given) | 2 | 86* | -0.44 | 2 | i
SMILES | b-catenin transl | L major viab | Dynein transport | MT stabilize HCS | HSV replic up
CCOC(=O)N/N=C/c1c(C)nn(-c2ccccc2Cl)c1Cl | 2 | 35 | -0.84 | 3 | i
Cc1ccc(NC(=O)COC(=O)c2ccc3c(c2)NC(=O)C2CCCN32)cc1C (stereo not given) | 0 | -3 | -0.52 | 2 | i
CCCN1C(=O)/C(=C2\SC(N3CCCCC3)=NC2=O)c2ccccc21 | -6 | 64* | -0.7 | 5 | i
O=C(CN(c1ccc(F)cc1)S(=O)(=O)c1ccc2c(c1)OCCO2)NCc1ccncc1 | 1 | 92* | -0.17 | 2 | i
O=C(CCNc1cccc(C(F)(F)F)c1)c1ccco1 | 2 | 85* | -0.87 | 2 | .
COc1ccc(C(=O)NCC(=O)N/N=C(C)\C=C\c2ccccc2)cc1OC | -2 | -3 | -0.69 | 4 | i
CCCCNc1ncnc2c1cnn2-c1ccccc1 | 77* | 11 | -0.16 | 32* | i
Cc1cc(OCC(=O)N2CCCC2)cc(C)c1Cl | . | -5 | 0.25 | 4 | i
Cc1nnc(Nc2ccc(C(=O)NCCO)cc2)c2ccccc12 | -4 | -2 | 0.17 | 3 | i
CCCN(CCC)CCCNc1ccc(C(=O)Nc2cccc(OC)c2)cc1[N+](=O)[O-] | . | 98* | 0.31 | 2 | i
Cc1ccc(C(=O)CN(C(=O)c2ccc(Cl)cc2)N2C(=O)CCC2=O)cc1 | -2 | 89* | 0.95 | 4 | i
CCOc1ccccc1CNCCN1CCOCC1 | . | -2 | -0.78 | 3 | i
CC(=O)Nc1ccc(OCC(O)CN2CCN(S(=O)(=O)c3ccc(NC(C)=O)cc3)CC2)cc1 (stereo not given) | . | -1 | 0.87 | 1 | i
O=C(NCCc1ccccc1)c1ccc(CS(=O)(=O)Cc2ccccc2F)o1 | . | 0 | 1.6 | 2 | i
O=C(Nc1nc2ccccc2s1)c1ccc2c(c1)S(=O)(=O)c1ccccc1C2=O | 1 | 3 | -0.38 | 2 | i
O=C(N/N=C/c1cccs1)c1cc(-c2cccc3ccccc23)n[nH]1 | 120* | 12 | -0.84 | 20 | i
CN1CCN(c2nc(-c3cccs3)cs2)CC1 | 0 | 11 | -0.78 | 3 | i
Nc1cc(=O)[nH]c(SCc2cccc(Cl)c2)n1 | 1 | 3 | -0.24 | 2 | i
COc1ccc(C=NCC2OCCc3ccccc32)cc1OC (stereo not given) | -1 | -5 | 0.71 | 11 | i
Cc1oc2cc(O)ccc2c(=O)c1-c1cnn(-c2ccccc2)c1 | -3 | 14 | 0.13 | 5 | i
O=C1CC(c2cc(F)ccc2F)c2cc3c(cc2N1)CCC3 (stereo not given) | -1 | 18 | 2.4 | 14* | i
CN(C)Cc1ccccc1Sc1ccccc1Br | 0 | 18 | -0.64 | 3 | i
CCOc1ccc(-n2c(-c3ccccc3)c[n+]3c2CCC3)cc1 | 5 | 94* | 0.34 | 4 | i
Cc1ccc(S(=O)(=O)N(CC(=O)Nc2ccccc2-c2ccccc2)c2ccc(C)cc2C)cc1 | 2 | 17 | 1.1 | 6 | i
C/C(=N\N=C(N)N)c1ccc(Cl)c(Cl)c1 | 2 | 101* | 3.5 | 6 | i
CN1CCN(C(=S)c2ccc(Br)cc2)CC1 | 1 | 85* | -0.59 | 2 | i

Screens (PubChem)
